What was measured:
ABCB1 (P-glycoprotein) = ABCB1 (P-glycoprotein) (Homo sapiens, UniProt P08183); test: Displacement of [3H]-azidopine from ABCB1 in human KBV1 cell membranes at IC50 incubated for 20 mins in dark followed by irradiation of UV-light measured after 20 mins by SDS-PAGE based autoradiography relative to control; conditions: probe [3H]-azidopine
NCI/ADR-RES = test: Growth inhibition of human MCF7/ADR cells after 48 hrs by SRB assay; assay type: functional, cell-based
Outline: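 Doxorubicin-selected MCF-7/ADR cells maintained under doxorubicin, grown in RPMI 1640 with glutamine and 10% fetal calf serum, 37 °C, 5% CO2. Log-phase cells plated, attached 24 h, exposed to varying compound concentrations for 48 h; ethanol vehicle controls. Survival by SRB absorbance versus control; triplicate readings averaged for IC50.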

MCF7 = test: Growth inhibition of human MCF7 cells after 48 hrs by SRB assay; assay type: functional, cell-based; conditions: MCF7, 48 h
Outline: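 MCF-7 cells in RPMI 1640 with glutamine and 10% fetal calf serum, 37 °C, 5% CO2. Log-phase cells plated, attached 24 h, then exposed to varying compound concentrations for 48 h; ethanol vehicle controls. Survival by SRB, absorbance 540 nm versus control; each dilution in triplicate, IC50 from mean of triplicates.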

[1] = molecular target: ATP-dependent translocase ABCB1 (Homo sapiens, UniProt P08183); test: Inhibition of ABCB1 in human MCF7/ADR cells assessed as potentiation of vinblastine-induced cytotoxicity at IC10 after 7 days by SRB assay relative to vinblastine alone; assay type: cell-based; conditions: 168 h
Sequence of ATP-dependent translocase ABCB1 (P08183 whole entry): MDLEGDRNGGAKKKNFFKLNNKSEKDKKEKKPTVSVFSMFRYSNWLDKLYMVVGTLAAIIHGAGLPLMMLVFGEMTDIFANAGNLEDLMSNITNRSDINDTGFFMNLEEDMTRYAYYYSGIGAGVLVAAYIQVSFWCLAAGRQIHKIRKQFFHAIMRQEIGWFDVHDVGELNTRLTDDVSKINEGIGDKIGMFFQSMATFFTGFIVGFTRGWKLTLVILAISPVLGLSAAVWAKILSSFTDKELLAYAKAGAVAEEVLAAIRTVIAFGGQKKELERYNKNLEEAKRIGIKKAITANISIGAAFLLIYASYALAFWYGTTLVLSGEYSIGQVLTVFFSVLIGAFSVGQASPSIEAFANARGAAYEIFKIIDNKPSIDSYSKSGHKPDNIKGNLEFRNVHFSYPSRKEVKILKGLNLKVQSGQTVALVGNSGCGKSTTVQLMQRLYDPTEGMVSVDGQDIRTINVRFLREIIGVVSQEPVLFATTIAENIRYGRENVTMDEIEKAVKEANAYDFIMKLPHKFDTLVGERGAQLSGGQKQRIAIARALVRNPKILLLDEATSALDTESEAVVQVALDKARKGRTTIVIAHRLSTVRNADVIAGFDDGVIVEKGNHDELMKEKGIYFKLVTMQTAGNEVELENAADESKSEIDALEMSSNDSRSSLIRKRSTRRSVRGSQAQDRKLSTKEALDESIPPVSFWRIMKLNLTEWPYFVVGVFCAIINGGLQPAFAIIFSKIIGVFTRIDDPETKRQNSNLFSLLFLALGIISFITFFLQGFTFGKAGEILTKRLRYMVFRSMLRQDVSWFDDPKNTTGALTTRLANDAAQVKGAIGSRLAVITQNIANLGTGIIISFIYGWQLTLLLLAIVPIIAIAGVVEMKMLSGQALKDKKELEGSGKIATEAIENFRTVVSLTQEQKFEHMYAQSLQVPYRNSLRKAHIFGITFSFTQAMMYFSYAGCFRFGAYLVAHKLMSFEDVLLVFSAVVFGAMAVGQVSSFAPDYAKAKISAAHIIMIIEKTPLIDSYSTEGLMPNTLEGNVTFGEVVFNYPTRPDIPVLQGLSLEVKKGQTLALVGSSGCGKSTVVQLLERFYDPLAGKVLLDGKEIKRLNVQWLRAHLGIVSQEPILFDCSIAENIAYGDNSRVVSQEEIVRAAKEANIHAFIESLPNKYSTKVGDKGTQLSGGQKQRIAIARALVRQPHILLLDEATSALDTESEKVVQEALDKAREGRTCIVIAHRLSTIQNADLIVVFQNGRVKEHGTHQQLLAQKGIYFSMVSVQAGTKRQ
Outline: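 Doxorubicin-maintained MCF-7/ADR cells given vinblastine (0-100 nM, continuous 7 days per results text; methods state 0-15 nM for 48 h) alone or with modulator at its IC10. Survival by SRB versus ethanol vehicle control; vinblastine IC50 with modulator compared to vinblastine alone; triplicates averaged.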

Sequence of ABCB1 (P-glycoprotein) (P08183 whole entry): as above

Row | inhibition at 20 min (ABCB1 (P-glycoprotein)) | IC50 (MCF7) | Structure (SMILES) | IC50 (NCI/ADR-RES) | inhibition (INH) [1] | fold change (FC) [1]
1 | 58% | 2 µM | Cc1cc(C)c2c(c1)c(=O)c1ccccc1n2CCCCN1CCN(CCO)CC1 | 2.56 µM | Active | –
2 | 55% | 4 µM | Cc1cc(C)c2c(c1)c(=O)c1ccccc1n2CCCCN(CCO)CCO | 5.21 µM | Active | –
3 | 28% | – | Cc1cc(C)c2c(c1)c(=O)c1ccccc1n2CCCCl | – | – | –
4 | 61% | – | COc1ccc(CCN(C)CCCC(C#N)(c2ccc(OC)c(OC)c2)C(C)C)cc1OC (stereo unspecified) [VERAPAMIL] | – | – | –
5 | – | – | COc1cccc2c1C(=O)c1c(O)c3c(c(O)c1C2=O)C[C@@](O)(C(C)=O)C[C@@H]3O[C@H]1C[C@H](N)[C@H](O)[C@H](C)O1 [DAUNORUBICIN] | 7.12 µM | – | –
6 | 34% | 58 µM | Cc1cc(C)c2c(c1)c(=O)c1ccccc1n2CCCN1CCCCC1 | 61.7 µM | – | 7.17
7 | 26% | 59.2 µM | Cc1cc(C)c2c(c1)c(=O)c1ccccc1n2CCCN1CCOCC1 | 65.3 µM | – | 6.4
8 | 42% | 30.1 µM | Cc1cc(C)c2c(c1)c(=O)c1ccccc1n2CCCCN1CCCCC1 | 36.3 µM | – | –
9 | – | 0.003 to 0.0032 µM | CC[C@]1(O)C[C@@H]2CN(CCc3c([nH]c4ccccc34)[C@@](C(=O)OC)(c3cc4c(cc3OC)N(C)[C@H]3[C@@](O)(C(=O)OC)[C@H](OC(C)=O)[C@]5(CC)C=CCN6CC[C@]43[C@@H]65)C2)C1 [VINBLASTINE] | 0.0106 to 0.0693 µM | – | –
10 | 54% | 8.3 µM | CCN(CC)CCCCn1c2ccccc2c(=O)c2cc(C)cc(C)c21 | 9.1 µM | Active | –
11 | 46% | 50.2 µM | Cc1cc(C)c2c(c1)c(=O)c1ccccc1n2CCCN1CCN(C)CC1 | 53.5 µM | – | 4.75
12 | 36% | 29.1 µM | CCN(CC)CCCn1c2ccccc2c(=O)c2cc(C)cc(C)c21 | 34.2 µM | – | 10.48
13 | 36% | 20 µM | Cc1cc(C)c2c(c1)c(=O)c1ccccc1n2CCCCN1CCOCC1 | 21.8 µM | Active | –
14 | 43% | 14.5 µM | Cc1cc(C)c2c(c1)c(=O)c1ccccc1n2CCCCN1CCN(C)CC1 | 16.2 µM | – | –
15 | 33% | 79 µM | Cc1cc(C)c2[nH]c3ccccc3c(=O)c2c1 | 82.1 µM | – | 1.4
16 | 52% | 12 µM | Cc1cc(C)c2c(c1)c(=O)c1ccccc1n2CCCN1CCN(CCO)CC1 | 15.1 µM | – | 16.74
17 | 36% | – | Cc1cc(C)c2c(c1)c(=O)c1ccccc1n2CCCCCl | – | – | –
18 | 40% | 19.1 µM | Cc1cc(C)c2c(c1)c(=O)c1ccccc1n2CCCN(CCO)CCO | 22.8 µM | – | 9.7

— ChEMBL document CHEMBL4014272, “Design, synthesis, biological evaluation, molecular docking and QSAR studies of 2,4-dimethylacridones as anticancer agents” (Eur J Med Chem, 2017)
